Screening results: PubChem, Broad Institute
In the library only some 5.9% were active in any assay of this set; here they are far more common.
GASC1 inh – inhibitors of GASC-1 (KDM4C) histone demethylase, primary screen, biochemical, single concentration HTS; GST-KDM4C 2-372, H3K9me3 peptide, LANCE TR-FRET; inhibition, % at 12.5 µM; 96,000 compounds, 0.15% hits; AID 720574, 2013;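 active = mean replicate inhibition above about 25%, with at least 55% of replicates also reaching it, limit read from the data, passing the limit was not always enough; inconclusive = only one of those two conditions met; inactive = neither condition met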
Target sequence (Q9H3R0 2-372 limits assumed): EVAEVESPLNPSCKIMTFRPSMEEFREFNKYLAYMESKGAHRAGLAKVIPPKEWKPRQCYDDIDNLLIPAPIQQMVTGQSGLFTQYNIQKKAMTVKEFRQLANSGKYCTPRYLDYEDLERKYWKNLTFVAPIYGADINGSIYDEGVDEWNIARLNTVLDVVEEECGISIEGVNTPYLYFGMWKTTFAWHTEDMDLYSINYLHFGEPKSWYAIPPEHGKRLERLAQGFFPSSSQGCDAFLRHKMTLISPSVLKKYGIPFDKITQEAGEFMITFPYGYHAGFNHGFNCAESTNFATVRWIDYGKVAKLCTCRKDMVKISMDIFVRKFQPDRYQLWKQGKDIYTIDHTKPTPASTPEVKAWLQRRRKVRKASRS
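System: N-terminal GST-fused human GASC-1 (KDM4C) fragment, residues 2-372; amount: enzyme final amount 10 nM; incubation: reaction 30 min RT, detection step 1 h RT; medium: HEPES buffer, pH 7.5, plus ascorbate; technique: LANCE TR-FRET, Eu antibody, ULight-streptavidin, EDTA, ex 340 nm, em 618/671 nm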
IDH1 R132H inh – inhibitors of IDH1 R132H reductase, primary screen, biochemical, plate reader, single point. Isocitrate dehydrogenase [NADP] cytoplasmic (Homo sapiens), O75874. diaphorase/resazurin fluorescence, 60 min. inhibition, % at 10 µM. 70,000 compounds, 0.18% hits. AID 624101, 2012; in the data active = inhibition above about 34%; inconclusive = no clear call, values can overlap the other calls; inactive = below about 11%;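 also: 0% = DMSO and 100% = no enzyme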
T cruzi growth-1 – T. cruzi intracellular proliferation inhibitors, primary screen, cell-based, beta-gal Tulahuen parasites, NIH3T3 host, luminescence. T. cruzi beta-gal in NIH3T3, GalScreen luminescence, 90 h. inhibition, % at 8.34 µM. AID 624255, 2012. 77,000 compounds, 5.9% hits;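 active = mean inhibition above about 93%, with at least 55% of replicates each passing it, limit read from the data, passing the limit was not always enough; inconclusive = only one of those two conditions holds; inactive = neither condition holds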
Pf Dd2 growth – P. falciparum Dd2 growth inhibitors, primary screen, SYBR Green fluorescence, single dose replicates; activity change, % at 10 µM; 94,000 compounds, 2.3% hits; 72 h; stronger effect = lower value; in the data active = activity change below about -80%; inconclusive = no clear call, values can overlap the other calls
T cruzi growth-2 – T. cruzi intracellular proliferation inhibitors, confirmation, cell-based, NIH3T3 host, beta-gal parasite, luminescence, cherry-pick. shares compounds with T cruzi growth-1. T. cruzi beta-gal in NIH3T3, GalScreen luminescence, 90 h. inhibition, % at 8.35 µM. 5,600 compounds, 72% hits. AID 651739, 2012;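 active = mean replicate inhibition above about 95% and at least 55% of replicates individually reaching it, limit read from the data; inconclusive = only one of the two criteria is met; inactive = neither criterion is met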
T cruzi growth-3 – inhibitors of intracellular T. cruzi replication, confirmation, NIH3T3 host cells, beta-gal parasites, cherry-pick, set 2. shares compounds with T cruzi growth-1. inhibition, % at 2.09 µM. 5,600 compounds, 21% hits. T. cruzi beta-gal in NIH3T3, GalScreen luminescence, 90 h;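 active = mean inhibition above about 95%, with at least 55% of replicates also reaching it, limit read from the data; inconclusive = meets just one of the two conditions; inactive = meets neither condition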;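 also: plate controls were neutral control median for no effect and positive control median for full effect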
NIH3T3 tox – cytotoxicity in mouse NIH/3T3 fibroblasts, confirmation, cytotoxicity control for T. cruzi proliferation inhibitor project, cell-based, cherry-pick, single point | shares compounds with T cruzi growth-1 | NIH/3T3 viability, CellTiter-Glo ATP luminescence, 90 h | cytotoxicity (signal decrease), % at 8.35 µM | 5,600 compounds, 14% hits;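 active = mean signal decrease across replicates above about 35% based on untreated-well scatter, with enough replicates individually passing, limit read from the data; inconclusive = no rule stated though some were filed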;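 also: 0% = median of neutral control wells and 100% = median of positive control wells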
3T3 cytotox 2 – NIH/3T3 fibroblast cytotoxicity, confirmation, cytotoxicity control, cell-based, cherry-pick, single point, set 2 | shares compounds with T cruzi growth-1 | NIH/3T3 viability, CellTiter-Glo ATP luminescence, 90 h | inhibition, % at 24.9 µM | 5,600 compounds, 56% hits;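 active = mean loss of cell viability signal at or above a set limit, and enough replicates individually reaching it; inconclusive = meets only the mean limit or only the replicate share; inactive = meets neither condition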;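 also: 0% = median of neutral control wells and 100% = median of positive control wells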
The depositor's hits bear a star.

Results for C[C@@H]1CN([C@H](C)CO)C(=O)c2cc(NC(=O)CCC(F)(F)F)ccc2O[C@@H](C)CCCCO[C@H]1CN(C)C(=O)Nc1cccc2ccccc12 ?
GASC1 inh: 0; IDH1 R132H inh: -2; T cruzi growth-1: 62; Pf Dd2 growth: -69

How did CCCC#Cc1ccc([C@@H]2[C@H]3CN(S(=O)(=O)c4ccccc4C)CCCCN3[C@H]2CO)cc1 do in these assays?
GASC1 inh: 2; T cruzi growth-1: 111*; Pf Dd2 growth: -51; T cruzi growth-2: 96*; T cruzi growth-3: inconclusive; NIH3T3 tox: inconclusive; 3T3 cytotox 2: 106*

What do the screens show for `C[C@@H]1CCCCO[C@@H](CN(C)S(=O)(=O)c2ccccc2)[C@H](C)CN([C@@H](C)CO)C(=O)c2cc(NC(=O)Nc3ccc(F)cc3)ccc2O1`?
GASC1 inh: -2; IDH1 R132H inh: 5; T cruzi growth-1: 104*; Pf Dd2 growth: -36; T cruzi growth-2: 107*; T cruzi growth-3: 38; NIH3T3 tox: 1; 3T3 cytotox 2: -9

How did Cc1noc(C)c1S(=O)(=O)Nc1ccc2c(c1)C(=O)N([C@H](C)CO)C[C@H](C)[C@H](CN(C)Cc1ccc(C(F)(F)F)cc1)OCCCC[C@@H](C)O2 do in these assays?
GASC1 inh: 2; IDH1 R132H inh: 0; T cruzi growth-1: inconclusive; Pf Dd2 growth: 13; T cruzi growth-2: 106*; T cruzi growth-3: -1; NIH3T3 tox: 2; 3T3 cytotox 2: inconclusive

Results for NC(CC(=O)O)c1cccc([N+](=O)[O-])c1 (stereo unspecified) ?
IDH1 R132H inh: 0

What do the screens show for `COc1ccc2c3c(n(C)c2c1)[C@@H](CO)N(C(=O)C1CCC1)CC31CCN(C(=O)CN(C)C)CC1`?
GASC1 inh: 1; Pf Dd2 growth: -65

What do the screens show for `O=C(O)[C@H]1O[C@@H](Oc2cc(O)c3c(=O)c(-c4ccc(O)cc4)coc3c2)[C@H](O)[C@@H](O)[C@@H]1O`?
IDH1 R132H inh: 0

Results for COc1cccc(-c2ccc([C@H]3[C@H]4CN(CC5CCOCC5)CCCCN4[C@H]3CO)cc2)c1 ?
T cruzi growth-1: 104*; Pf Dd2 growth: -15; T cruzi growth-2: 74; T cruzi growth-3: 23; NIH3T3 tox: 3; 3T3 cytotox 2: 58*

What do the screens show for `CC(C)CC#Cc1ccc2c(c1)O[C@H](CN(C)C(=O)c1ccccc1F)[C@H](C)CN([C@H](C)CO)S2(=O)=O`?
GASC1 inh: -2; IDH1 R132H inh: 0; T cruzi growth-1: 105*; Pf Dd2 growth: -71; T cruzi growth-2: 105*; T cruzi growth-3: 75; NIH3T3 tox: inconclusive; 3T3 cytotox 2: 104*

What do the screens show for `COc1ccc(C#Cc2ccc3c(c2)[C@H]2[C@H](CCN2C(=O)C2CCCCC2)[C@@H](CO)N3)cc1`?
GASC1 inh: 0; T cruzi growth-1: 84; Pf Dd2 growth: -55

Results for O=C(CNS(=O)(=O)c1cc(Cl)ccc1Cl)Nc1cccc([N+](=O)[O-])c1 ?
IDH1 R132H inh: 0

Results for C[C@H](CO)N1C[C@H](C)[C@H](CN(C)Cc2ccncc2)Oc2cc(C3=CCCC3)ccc2S1(=O)=O ?
GASC1 inh: 7; T cruzi growth-1: 108*; Pf Dd2 growth: -29; T cruzi growth-2: 97*; T cruzi growth-3: 88; NIH3T3 tox: 21; 3T3 cytotox 2: 44*

How did O=C(Nc1ccccc1)N1CCCCN2[C@H](CO)[C@@H](c3ccc(-c4ccccc4F)cc3)[C@@H]2C1 do in these assays?
GASC1 inh: -2; T cruzi growth-1: 88; Pf Dd2 growth: 11

Results for CC(C)C#Cc1ccc2c(c1)O[C@H](CN(C)Cc1ccccc1)[C@H](C)CN([C@H](C)CO)S2(=O)=O ?
GASC1 inh: 2; IDH1 R132H inh: 0; T cruzi growth-1: 105*; Pf Dd2 growth: -54; T cruzi growth-2: 102*; T cruzi growth-3: 78; NIH3T3 tox: 8; 3T3 cytotox 2: 103*

What do the screens show for `O=C(Cn1c(=O)oc2ccccc21)Nc1ccc(S(=O)(=O)N2CCOCC2)cc1`?
IDH1 R132H inh: 0

How did Cc1sc(NC(=O)c2ccccc2)c(C(=O)NCc2cccnc2)c1C do in these assays?
IDH1 R132H inh: -1

How did C[C@H](CO)N1C[C@H](C)[C@@H](CN(C)S(=O)(=O)c2cccs2)OCCCC[C@H](C)Oc2ccc(NC(=O)NC3CCCCC3)cc2C1=O do in these assays?
GASC1 inh: 1; T cruzi growth-1: 76; Pf Dd2 growth: -46

How did CCC(=O)N(C)C[C@@H]1Oc2cc(C#CC3CCCCC3)ccc2S(=O)(=O)N([C@@H](C)CO)C[C@H]1C do in these assays?
GASC1 inh: -1; T cruzi growth-1: 114*; Pf Dd2 growth: -65; T cruzi growth-2: 98*; T cruzi growth-3: 54; NIH3T3 tox: 18; 3T3 cytotox 2: 80*

What do the screens show for `C[C@@H]1CN([C@H](C)CO)C(=O)c2cccc(NS(=O)(=O)c3ccccc3)c2O[C@H]1CN(C)Cc1ccc(C(=O)Nc2ccccc2N)cc1`?
GASC1 inh: 0; Pf Dd2 growth: -78

How did CC(C)C#Cc1ccc([C@@H]2[C@H](C#N)N(C(=O)C3CCC3)[C@H]2CO)cc1 do in these assays?
GASC1 inh: -3; T cruzi growth-1: inconclusive; Pf Dd2 growth: -17; T cruzi growth-2: 104*; T cruzi growth-3: 73; NIH3T3 tox: 15; 3T3 cytotox 2: 34*

Results for CCC(=O)N1CCCCN2[C@@H](CO)[C@@H](c3ccc(-c4cccc(C#N)c4)cc3)[C@@H]2C1 ?
GASC1 inh: 1; T cruzi growth-1: 112*; Pf Dd2 growth: -54; T cruzi growth-2: 90; T cruzi growth-3: 92; NIH3T3 tox: 7; 3T3 cytotox 2: 13

What do the screens show for `Cc1ccc(S(=O)(=O)N(C)C[C@@H]2OCCCC[C@H](C)Oc3ccc(NS(=O)(=O)c4cccs4)cc3C(=O)N([C@H](C)CO)C[C@@H]2C)cc1`?
GASC1 inh: 1; IDH1 R132H inh: -1; T cruzi growth-1: 119*; Pf Dd2 growth: -68; T cruzi growth-2: 96*; T cruzi growth-3: 42; NIH3T3 tox: -25; 3T3 cytotox 2: -7
